# Assay results from paper PMC4759708 (CPT: Pharmacometrics & Systems Pharmacology, 2015).
# Where “and” joins values, the source holds several entries; their conditions need not be identical. Equal entries are not always repeated. Where two headings read alike, the source gives them in different places.
# Legend:
# [1] = test system: ex vivo LPS-induced TNFα secretion; type: in vivo, human
# Procedure, shortened: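 Healthy adults received randomized, double-blind, placebo-controlled oral doses: ascending single doses of 0.1–75 mg, or once daily for 14 days. Blood was challenged with LPS ex vivo and TNFα measured. An indirect response model with negative feedback on outflow and a 24-h oscillatory baseline was fitted to drug and placebo data together. Individual Bayesian PK estimates served as input. IC50 was a fraction of predose baseline. Bootstrap used 500 iterations.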
# [2] = Tissue distribution in pigmented and albino rats; type: in vivo; conditions: pigmented vs albino, unpublished data
# [3] = Population pharmacokinetics of oral BCT197 in healthy volunteers; type: in vivo, human
# Procedure, shortened: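 Healthy male and non-childbearing female volunteers aged 18–50 y (BMI 18–30 kg/m²) took ascending single doses or once-daily doses for 14 days. Oral solution was used for 0.1–3 mg and tablets for ≥5 mg. Plasma drug was fitted by nonlinear mixed-effects modelling (FOCE Lindström Bates), with lognormal between-subject variability and tablet mixed zero/first-order absorption. Bootstrap used 500 iterations.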
# [4] = Thermodynamic solubility; type: physicochemical
# [5] = test system: LPS-stimulated TNFα release; assay: LPS-stimulated TNFα release in the human whole blood assay; type: cell-based
# [6] = Safety and tolerability in healthy subjects; type: in vivo, human; conditions: data not shown
# [7] = biological target: T1, p38α (Homo sapiens, UniProt Q16539); assay: In-house p38α inhibition, radiometric; type: biochemical; conditions: read-out: IC50 on p38α (radiometric); in-house studies
# [8] = biological target: P-glycoprotein (Homo sapiens, UniProt P08183); assay: Caco-2 model of intestinal uptake/efflux; type: in vitro ADME; conditions: unpublished data
# [9] = biological target: T1, p38α; assay: In-house p38α inhibition, ELISA; type: biochemical; conditions: read-out: IC50 on p38α (ELISA); in-house studies
# [10] = test system: serum levels of TNFα; assay: Serum TNFα levels after in vivo intravenous LPS challenge; parameters: species or system human; conditions: data not shown
# Procedure, shortened: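 Healthy subjects received a single oral dose, then an intravenous LPS challenge, and serum TNFα was measured. They fasted 10 h before dosing and 4 h after. Apart from the dosing fluid, no fluid was allowed from 2 h before to 2 h after dosing.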
# [11] = COPD patients; intermittent short-term dosing 75 mg on days 1 and 6; cited from earlier work
# [12] = test system: LPS-stimulated TNFα release; conditions: read-out: IC50, TNFα release in the same (human whole blood) assay; cited from earlier work
# [13] = test system: LPS-stimulated TNFα ex vivo; conditions: patients treated, same bioassay; cited from earlier work
# [14] = population mean, final estimate
# T1 sequence (Q16539 whole entry): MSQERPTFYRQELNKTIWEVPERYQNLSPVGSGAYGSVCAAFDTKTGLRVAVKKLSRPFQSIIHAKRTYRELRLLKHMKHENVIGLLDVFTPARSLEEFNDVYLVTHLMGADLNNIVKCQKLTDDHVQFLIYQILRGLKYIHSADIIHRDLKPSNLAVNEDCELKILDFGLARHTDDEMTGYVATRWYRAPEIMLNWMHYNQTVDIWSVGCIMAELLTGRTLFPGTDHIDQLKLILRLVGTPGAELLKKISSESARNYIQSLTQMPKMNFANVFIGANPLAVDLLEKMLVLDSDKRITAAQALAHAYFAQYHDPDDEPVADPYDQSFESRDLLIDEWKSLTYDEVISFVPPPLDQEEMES
# P-glycoprotein, sequence (P08183 whole entry): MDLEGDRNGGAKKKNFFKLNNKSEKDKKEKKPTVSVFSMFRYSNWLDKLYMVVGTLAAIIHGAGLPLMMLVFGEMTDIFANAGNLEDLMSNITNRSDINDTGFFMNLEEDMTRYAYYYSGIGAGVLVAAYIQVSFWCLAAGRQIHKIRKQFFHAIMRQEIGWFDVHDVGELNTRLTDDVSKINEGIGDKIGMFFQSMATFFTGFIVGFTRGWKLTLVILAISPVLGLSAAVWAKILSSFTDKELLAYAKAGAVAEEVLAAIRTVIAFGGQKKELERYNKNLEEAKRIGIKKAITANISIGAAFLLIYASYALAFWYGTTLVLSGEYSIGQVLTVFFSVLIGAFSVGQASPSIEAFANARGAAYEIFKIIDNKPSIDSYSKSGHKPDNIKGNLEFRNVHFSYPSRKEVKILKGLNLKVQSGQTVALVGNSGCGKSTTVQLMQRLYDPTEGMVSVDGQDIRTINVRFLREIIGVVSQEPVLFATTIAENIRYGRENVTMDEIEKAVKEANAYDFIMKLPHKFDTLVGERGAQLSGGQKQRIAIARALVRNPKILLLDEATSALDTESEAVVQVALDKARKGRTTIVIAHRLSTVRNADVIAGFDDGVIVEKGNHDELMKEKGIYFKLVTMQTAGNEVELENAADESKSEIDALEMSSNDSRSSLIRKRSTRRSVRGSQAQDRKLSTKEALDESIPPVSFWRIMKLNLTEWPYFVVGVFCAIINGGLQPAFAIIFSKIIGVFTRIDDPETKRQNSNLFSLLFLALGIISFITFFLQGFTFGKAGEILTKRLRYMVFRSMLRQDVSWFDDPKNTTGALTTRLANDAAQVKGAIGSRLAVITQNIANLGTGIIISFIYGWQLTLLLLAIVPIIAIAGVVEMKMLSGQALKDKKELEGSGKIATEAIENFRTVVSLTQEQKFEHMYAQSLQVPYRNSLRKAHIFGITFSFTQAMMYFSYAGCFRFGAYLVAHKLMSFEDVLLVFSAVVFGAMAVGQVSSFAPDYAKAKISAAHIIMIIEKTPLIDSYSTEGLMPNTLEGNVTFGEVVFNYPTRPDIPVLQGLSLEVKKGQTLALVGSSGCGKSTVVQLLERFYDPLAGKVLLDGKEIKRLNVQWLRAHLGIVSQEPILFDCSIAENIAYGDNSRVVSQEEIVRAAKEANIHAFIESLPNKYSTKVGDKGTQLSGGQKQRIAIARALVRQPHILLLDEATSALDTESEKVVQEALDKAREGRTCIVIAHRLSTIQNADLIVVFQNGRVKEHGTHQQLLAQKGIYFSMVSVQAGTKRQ
structure (smiles),measurement,setting,value
Cc1ccc(C(=O)NC2CC2)cc1-n1ncc(C(=O)c2cccc(C#N)c2)c1N [BCT197],"IC50, concentration at half maximum inhibition",[1]; bootstrap median and 90% CI,44.3 [30.6;65.5] µg/L
same,"Imax, maximum inhibition",[1]; bootstrap median and 90% CI,0.668 [0.6121;0.752]
same,"Kout, first order degradation rate of drug response",[1]; bootstrap median and 90% CI,0.353 [0.170;0.592] 1/h
same,"Ktol, first order production rate of negative feedback",[1]; bootstrap median and 90% CI,0.00281 [0.00173;0.00529] 1/h
same,"Maximum inhibition from baseline (Imax), plateau in the typical individual",[1]; ex vivo LPS-induced TNFα secretion,about 66%
same,"t1/2,ktol (rate constant governing tolerance)","[1]; human, in vivo",252 h
same,"Imax, maximum inhibition",[1]; [14],0.663
same,"Kout, first order degradation rate of drug response",[1]; [14],0.348 h⁻¹
same,"Ktol, first order production rate of negative feedback",[1]; [14],0.00276 h⁻¹
same,"IC50, concentration at half maximum inhibition","[1]; population mean, final estimate, plasma concentration, modeled as fraction of predose baseline",44 µg/L and 44.3 µg/L
same,"t1/2,kout (hysteresis in drug effect)",[1]; single dose,2 h
same,tissue distribution / retention in melanin-containing tissues,[2],remained much longer detectable in the skin and eye of the pigmented but not albino animal
same,"Bmax, total binding capacity (tissue binding)",[3]; bootstrap median and 90% CI,507 [308;806] µg
same,"K1b, first order transfer rate from central compartment into shunt compartment",[3]; bootstrap median and 90% CI,0.0105 [0.00791;0.0132] 1/h
same,"Kt=Kint1, first-order oral absorption rate constant of tablet",[3]; bootstrap median and 90% CI,1.13 [0.934;1.42] 1/h
same,"Rate, zero order oral absorption rate (tablet)",[3]; bootstrap median and 90% CI,2310 [2170;2530] µg/h
same,"V1/F, volume of central compartment",[3]; bootstrap median and 90% CI,71.5 [58.1;98.7] L
same,"fc, fraction of oral dose (tablet) absorbed in a zero-order fashion",[3]; bootstrap median and 90% CI,0.342 [0.291;0.392]
same,"CL/F, oral drug clearance","[3]; bootstrap median and 90% CI, 500 iterations",1.77 [1.47;2.05] L/h
same,rise in drug levels in reaching steady-state,"[3]; once-daily regimen, on average",3 fold
same,time of double peak behavior postdose,[3]; plasma concentration profile,18 to 24 h
same,"Bmax, total binding capacity (tissue binding)",[3]; [14],500 µg
same,"K1b, first order transfer rate from central compartment into shunt compartment",[3]; [14],0.0106 h⁻¹
same,"Kt=Kint1, first-order oral absorption rate constant of tablet",[3]; [14],1.12 h⁻¹
same,"V1/F, volume of central compartment",[3]; [14],71.9 L
same,"V2/F, volume of peripheral compartment",[3]; [14],25.5 L
same,"CL/F, oral drug clearance","[3]; population mean, final estimate, healthy volunteers, oral 0.1-75 mg",1.76 L/h
same,"fc, fraction of oral dose (tablet) absorbed in a zero-order fashion","[3]; population mean, final estimate, modeled in logit domain and back transformed",0.344
same,"Ks, first-order oral absorption rate constant of solution","[3]; population mean, fixed",5 (fixed) 1/h
same,"Tlag, absorption lag time","[3]; population mean, fixed",0.232 (fixed) h
same,"Tpump, shunt compartment emptying lag time","[3]; population mean, fixed",18 (fixed) h
same,fraction (fc) of dose absorbed by the first-order process,"[3]; tablets, mixed-order absorption model, on average",66%
same,pH-independent thermodynamic solubility,[4],~0.2 mg/mL
same,IC50,"[5]; read-out: IC50 (total drug), LPS-stimulated TNFα release, human whole blood assay, total drug",51 nM
same,IC50,"[5]; read-out: free IC50, LPS-stimulated TNFα release, human whole blood assay, free drug",24 nM
same,"Tolerability, continuous dosing",[6]; continuous dosing of 10 mg,acneiform skin rashes
same,"Tolerability, single high doses",[6]; single high doses up to 75 mg,well tolerated
same,IC50,[7],37 nM
same,"saturation of low-affinity efflux pump, most likely P-glycoprotein",[8],not saturated up to 0.1 mg/mL
same,IC50,[9],12 nM
same,inhibition of serum levels of TNFα following in vivo intravenous LPS challenge,[10]; single oral administration of 20 mg,96%
same,inhibition of serum levels of TNFα following in vivo intravenous LPS challenge,[10]; single oral administration of 75 mg,97%
same,lung function (FEV1),[11],marked improvement
CNC(=O)c1ccc(C)c(-n2c(C)cc(OCc3ccc(F)cc3F)c(Br)c2=O)c1 [PH‐797804],IC50,[12],85 nM
Cc1c(F)cc(C(=O)NC2CC2)cc1-c1ccc(C(=O)NCC(C)(C)C)cn1 [losmapimod],IC50,[12],25 nM
"O=C(Nc1c(Cl)cncc1Cl)c1ccc(OC(F)F)c(OCC2CC2)c1 [rofluminast, roflumilast]",TNFα levels ex vivo,[13],significant suppression
